Reference: ChEMBL document CHEMBL1149614, “Exomethylene pyranonucleosides: efficient synthesis and biological evaluation of 1-(2,3,4-trideoxy-2-methylene-beta-d-glycero-hex-3-enopyranosyl)thymine” (Bioorg Med Chem, 2007)

Assays:
[1] = Selectivity index, ratio of CC50 for rhesus monkey MA104 cells to IC50 for Rotavirus RF after attachment to MA104 cells
[2] = Selectivity index, ratio of CC50 for rhesus monkey MA104 cells to IC50 for Rotavirus RF; assay type: functional
[3] = Selectivity index, ratio of CC50 for human Caco-2 cells to IC50 for Rotavirus RF; assay type: functional
[4] = test system: Rotavirus; assay: Antiviral activity against Rotavirus RF in rhesus monkey MA104 cells assessed as inhibition of infectivity following virus attachment after 72 hrs; assay type: functional, organism-based; settings: MA104, 72 h
How it was run: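 Monolayers infected with rotavirus RF for 1 h at 37 °C in 5% CO2, then washed with unsupplemented DMEM and immediately given 3-fold serial dilutions from 0.5 mg/mL. Results are mean % of virus-only control absorbance (n = 6).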

[5] = test system: Rotavirus; assay: Antiviral activity against Rotavirus RF infected in rhesus monkey MA104 cells assessed as neutralization of virus in solution before its attachment after 72 hrs; assay type: functional, organism-based; settings: MA104, 72 h
How it was run: (§1)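 Threefold dilutions from 0.5 mg/mL were co-incubated with rotavirus RF in trypsin-supplemented DMEM for 12 h at 37 °C, 5% CO2, before infecting monolayers. Results are mean % of virus-only control (n = 6) for each dilution. IC50 taken from the concentration–effect curve.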

[6] = test system: H4; assay: Cytotoxicity against human H4 cells after 72 hrs; assay type: functional; settings: H4, 72 h
How it was run: (§2)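 H4 or Caco-2 cells (6 × 10⁶ per plate) treated with 3-fold serial dilutions from 0.5 mg/mL and held 72 h at 37 °C in a humidified incubator. Results are mean % of treated (n = 2) versus control (n = 24) absorbance.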

[7] = Tumor selectivity index, ratio of CC50 for human H4 cells to CC50 for human Caco-2 cells; assay type: functional
How it was run: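 Ratio of 72 h crystal-violet CC50 in H4 cells to CC50 in Caco-2 cells.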

[8] = test system: Caco-2; assay: Growth inhibition of human Caco-2 cells after 10 days; assay type: functional, cell-based; settings: Caco-2, 240 h
How it was run: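 Caco-2 monolayers in DMEM/10% fetal bovine serum received 3-fold dilutions from 0.5 mg/mL, six wells per compound, for 10 days at 37 °C, humidified. Colonies counted in each well. Results are mean % colony number of treated (n = 2) versus control (n = 24) wells.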

[9] = Cytotoxicity against rhesus monkey MA104 cells after 72 hrs; assay type: functional; settings: Macaca mulatta, MA104, 72 h
[10] = test system: Caco-2; assay: Cytotoxicity against human Caco-2 cells after 72 hrs; assay type: functional; settings: Caco-2, 72 h
How it was run: as §2

[11] = Tumor selectivity index, ratio of CC50 for human H4 cells to CC50 for rhesus monkey MA104 cells; assay type: functional
[12] = test system: Rotavirus; assay: Antiviral activity against Rotavirus RF in human Caco-2 cells assessed as neutralization of virus in solution before its attachment after 72 hrs; assay type: functional, organism-based; settings: Caco-2, 72 h
How it was run: as §1

| Structure (SMILES) | Ratio CC50/IC50 [1] | Ratio CC50/IC50 [2] | Ratio CC50/IC50 [3] | IC50 [4] [µM] | IC50 [5] [µM] | CC50 [6] [µM] | Ratio [7] | IC50 [8] [µM] | CC50 [9] [µM] | CC50 [10] [µM] | Ratio [11] | IC50 [12] [µM] |
| --- | --- | --- | --- | --- | --- | --- | --- | --- | --- | --- | --- | --- |
| Cc1cn([C@H]2C[C@H](N=[N+]=[N-])[C@@H](CO)O2)c(=O)[nH]c1=O [ZIDOVUDINE] | 10.03 | 3.01 | 0.75 | 22.4 | 74.6 | – | – | – | – | – | – | – |
| C=C1C=C[C@@H](COC(c2ccccc2)(c2ccccc2)c2ccccc2)O[C@H]1n1cc(C)c(=O)[nH]c1=O | 60 | – | – | 4.06 | – | 40.6 | 0.04 | 0.4 | 244 | 1020 | 0.16 | – |
| Cc1cn([C@@H]2O[C@H](CO)[C@H](O)[C@H](O)C2=O)c(=O)[nH]c1=O | 30.03 | 85.9 | 28.65 | 6.98 | 2.44 | 1750 | 25 | 0.7 | 210 | 69.9 | 8.3 | 2.44 |
| C=C1[C@@H](O)[C@@H](O)[C@@H](CO)O[C@H]1n1cc(C)c(=O)[nH]c1=O | 30.03 | 85.8 | 28.61 | 7.03 | 2.46 | 1760 | 24.9 | 21.1 | 211 | 70.4 | 8.3 | 2.46 |
| C=C1C=C[C@@H](CO)O[C@H]1n1cc(C)c(=O)[nH]c1=O | 5.99 | – | – | 79.9 | – | 2.8 | 0.0014 | 79.9 | 480 | 2000 | 0.0058 | – |
| O=c1[nH]cc(F)c(=O)[nH]1 [FLUOROURACIL] | – | – | – | – | – | 3840 | 10 | – | 231 | – | 16.67 | – |
